Experimental data reported in ChEMBL document CHEMBL4689842, “EUbOPEN Chemogenomics Library wave 1” (2021).

How the values were obtained:
Type in all cases: toxicity, cell-based
[1] = test system: U2OS; test: Incucyte cell viability with U2OS; details: human, 10 µM, compound concentration 10 uM; also: filed as whole numbers so only -1 and 0 and 1 occur
[2] = test system: HEK-293T; test: Incucyte cell viability with HEK293T; details: human, 10 µM, compound concentration 10 uM; also: filed as whole numbers so only -1 and 0 and 1 occur
[3] = test system: Fibroblast; test: Multiplex assay against human fibroblast
Summary of the method: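 Live cells were stained at seeding with Hoechst33342, BioTracker Green Microtubule Cytoskeleton Dye, MitoTracker Red and Annexin V Alexa Fluor 680, then imaged on a CQ1 microscope at 37°C and 5% CO2 after compound addition. CellPathfinder machine-learning gating split cells into Hoechst high-intensity objects or normal cells. Normal cells were split into healthy, pyknosed or fragmented nuclei, and pyknosed cells into mitotic or apoptotic. Tubulin, mitochondrial-mass and membrane-permeability phenotypes are per cents of healthy-nucleus cells.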

[4] = 6 h, replicate number 1, timepoint 6 hours
[5] = 12 h, replicate number 1, timepoint 12 hours
[6] = 18 h, replicate number 1, timepoint 18 hours
[7] = 24 h, replicate number 1, timepoint 24 hours
[8] = 12 h, 1 µM, compound concentration 1 uM, replicate 1
[9] = 12 h, 1 µM, compound concentration 1 uM, replicate 2
[10] = 12 h, 10 µM, compound concentration 10 uM, replicate 1
[11] = 12 h, 10 µM, compound concentration 10 uM, replicate 2
[12] = 24 h, 1 µM, compound concentration 1 uM, replicate 1
[13] = 24 h, 1 µM, compound concentration 1 uM, replicate 2
[14] = 24 h, 10 µM, compound concentration 10 uM, replicate 1
[15] = 24 h, 10 µM, compound concentration 10 uM, replicate 2
[16] = 48 h, 1 µM, compound concentration 1 uM, replicate 1
[17] = 48 h, 1 µM, compound concentration 1 uM, replicate 2
[18] = 48 h, 10 µM, compound concentration 10 uM, replicate 1
[19] = 48 h, 10 µM, compound concentration 10 uM, replicate 2

In the case of `Cc1c(P(=S)(c2ccccc2)c2ccccc2)n2ccccc2[n+]1C/C=C/c1ccccc1.[Br-]`, the “Growth Rate” value [1, 4] is reported as 0, the “Growth Rate” value [1, 5] is reported as 0 and the “Growth Rate” value [1, 6] is reported as 0. For the same compound, the “Growth Rate” value [1, 7] was 0, the “Growth Rate” value ([2]; 0 h, replicate number 2, timepoint 0 hours) was 1 and the “Growth Rate” value [2, 4] was 0. The “Growth Rate” value [2, 5] was 0, the “Growth Rate” value [2, 6] was 0 and the “Growth Rate” value [2, 7] was 0. The “Population Apoptotic (%)” value [3, 8] was 63%, the “Population Fragmented Nuclei (%)” value [3, 8] was 26% and the “Population Healthy Nuclei (%)” value [3, 8] was 43%. The “Population Hoechst High Intensity Objects (%)” value [3, 8] was 7%, the “Population Membrane Permeable-Phenotype (%)” value [3, 8] was 7% and the “Population Mitochondria Different-Phenotype (%)” value [3, 8] was 28%. The “Population Mitotic Cells (%)” value [3, 8] was 36%, the “Population Normal (%)” value [3, 8] was 92% and the “Population Pyknosed Nuclei (%)” value [3, 8] was 30%. The “Population Tubulin-Different-Phenotype (%)” value [3, 8] was 60%, the “Total Cell Count” value [3, 8] was 177 and the “Population Apoptotic (%)” value [3, 9] was 75%. The “Population Fragmented Nuclei (%)” value [3, 9] was 50%, the “Population Healthy Nuclei (%)” value [3, 9] was 45% and the “Population Hoechst High Intensity Objects (%)” value [3, 9] was 22%. The “Population Membrane Permeable-Phenotype (%)” value [3, 9] was 10%, the “Population Mitochondria Different-Phenotype (%)” value [3, 9] was 50% and the “Population Mitotic Cells (%)” value [3, 9] was 25%. The “Population Normal (%)” value [3, 9] was 77%, the “Population Pyknosed Nuclei (%)” value [3, 9] was 4% and the “Population Tubulin-Different-Phenotype (%)” value [3, 9] was 31%. The “Total Cell Count” value [3, 9] was 93, the “Population Apoptotic (%)” value [3, 10] was 73% and the “Population Fragmented Nuclei (%)” value [3, 10] was 23%. For the same compound, the “Population Healthy Nuclei (%)” value [3, 10] was 14%, the “Population Hoechst High Intensity Objects (%)” value [3, 10] was 14% and the “Population Membrane Permeable-Phenotype (%)” value [3, 10] was 5%. The “Population Mitochondria Different-Phenotype (%)” value [3, 10] was 64%, the “Population Mitotic Cells (%)” value [3, 10] was 26% and the “Population Normal (%)” value [3, 10] was 85%. The “Population Pyknosed Nuclei (%)” value [3, 10] was 62%, the “Population Tubulin-Different-Phenotype (%)” value [3, 10] was 88% and the “Total Cell Count” value [3, 10] was 137. The “Population Apoptotic (%)” value [3, 11] was 94%, the “Population Fragmented Nuclei (%)” value [3, 11] was 21% and the “Population Healthy Nuclei (%)” value [3, 11] was 10%. For the same compound, the “Population Hoechst High Intensity Objects (%)” value [3, 11] was 8%, the “Population Membrane Permeable-Phenotype (%)” value [3, 11] was 83% and the “Population Mitochondria Different-Phenotype (%)” value [3, 11] was 83%. The “Population Mitotic Cells (%)” value [3, 11] was 5%, the “Population Normal (%)” value [3, 11] was 91% and the “Population Pyknosed Nuclei (%)” value [3, 11] was 68%. The “Population Tubulin-Different-Phenotype (%)” value [3, 11] was 83%, the “Total Cell Count” value [3, 11] was 108 and the “Population Apoptotic (%)” value [3, 12] was 70%. The “Population Fragmented Nuclei (%)” value [3, 12] was 22%, the “Population Healthy Nuclei (%)” value [3, 12] was 58% and the “Population Hoechst High Intensity Objects (%)” value [3, 12] was 9%. For the same compound, the “Population Membrane Permeable-Phenotype (%)” value [3, 12] was 5%, the “Population Mitochondria Different-Phenotype (%)” value [3, 12] was 40% and the “Population Mitotic Cells (%)” value [3, 12] was 29%. For the same compound, the “Population Normal (%)” value [3, 12] was 90%, the “Population Pyknosed Nuclei (%)” value [3, 12] was 19% and the “Population Tubulin-Different-Phenotype (%)” value [3, 12] was 59%. The “Total Cell Count” value [3, 12] was 181, the “Population Apoptotic (%)” value [3, 13] was 75% and the “Population Fragmented Nuclei (%)” value [3, 13] was 55%. The “Population Healthy Nuclei (%)” value [3, 13] was 40%, the “Population Hoechst High Intensity Objects (%)” value [3, 13] was 33% and the “Population Membrane Permeable-Phenotype (%)” value [3, 13] was 9%. For the same compound, the “Population Mitochondria Different-Phenotype (%)” value [3, 13] was 31%, the “Population Mitotic Cells (%)” value [3, 13] was 25% and the “Population Normal (%)” value [3, 13] was 66%. For the same compound, the “Population Pyknosed Nuclei (%)” value [3, 13] was 3%, the “Population Tubulin-Different-Phenotype (%)” value [3, 13] was 15% and the “Total Cell Count” value [3, 13] was 124. For the same compound, the “Population Apoptotic (%)” value [3, 14] was 85%, the “Population Fragmented Nuclei (%)” value [3, 14] was 17% and the “Population Healthy Nuclei (%)” value [3, 14] was 10%. The “Population Hoechst High Intensity Objects (%)” value [3, 14] was 18%, the “Population Membrane Permeable-Phenotype (%)” value [3, 14] was 8% and the “Population Mitochondria Different-Phenotype (%)” value [3, 14] was 83%. For the same compound, the “Population Mitotic Cells (%)” value [3, 14] was 14%, the “Population Normal (%)” value [3, 14] was 81% and the “Population Pyknosed Nuclei (%)” value [3, 14] was 71%. For the same compound, the “Population Tubulin-Different-Phenotype (%)” value [3, 14] was 75%, the “Total Cell Count” value [3, 14] was 138 and the “Population Apoptotic (%)” value [3, 15] was 100%. The “Population Fragmented Nuclei (%)” value [3, 15] was 23%, the “Population Healthy Nuclei (%)” value [3, 15] was 38% and the “Population Hoechst High Intensity Objects (%)” value [3, 15] was 26%. The “Population Membrane Permeable-Phenotype (%)” value [3, 15] was 81%, the “Population Mitochondria Different-Phenotype (%)” value [3, 15] was 81% and the “Population Mitotic Cells (%)” value [3, 15] was 0%. For the same compound, the “Population Normal (%)” value [3, 15] was 73%, the “Population Pyknosed Nuclei (%)” value [3, 15] was 38% and the “Population Tubulin-Different-Phenotype (%)” value [3, 15] was 81%. For the same compound, the “Total Cell Count” value [3, 15] was 163, the “Population Apoptotic (%)” value [3, 16] was 60% and the “Population Fragmented Nuclei (%)” value [3, 16] was 33%. The “Population Healthy Nuclei (%)” value [3, 16] was 54%, the “Population Hoechst High Intensity Objects (%)” value [3, 16] was 12% and the “Population Membrane Permeable-Phenotype (%)” value [3, 16] was 6%. For the same compound, the “Population Mitochondria Different-Phenotype (%)” value [3, 16] was 42%, the “Population Mitotic Cells (%)” value [3, 16] was 40% and the “Population Normal (%)” value [3, 16] was 87%. The “Population Pyknosed Nuclei (%)” value [3, 16] was 11%, the “Population Tubulin-Different-Phenotype (%)” value [3, 16] was 64% and the “Total Cell Count” value [3, 16] was 191. The “Population Apoptotic (%)” value [3, 17] was 100%, the “Population Fragmented Nuclei (%)” value [3, 17] was 29% and the “Population Healthy Nuclei (%)” value [3, 17] was 70%. The “Population Hoechst High Intensity Objects (%)” value [3, 17] was 10%, the “Population Membrane Permeable-Phenotype (%)” value [3, 17] was 2% and the “Population Mitochondria Different-Phenotype (%)” value [3, 17] was 48%. For the same compound, the “Population Mitotic Cells (%)” value [3, 17] was 0%, the “Population Normal (%)” value [3, 17] was 89% and the “Population Pyknosed Nuclei (%)” value [3, 17] was 0%. For the same compound, the “Population Tubulin-Different-Phenotype (%)” value [3, 17] was 72%, the “Total Cell Count” value [3, 17] was 123 and the “Population Apoptotic (%)” value [3, 18] was 92%. For the same compound, the “Population Fragmented Nuclei (%)” value [3, 18] was 36%, the “Population Healthy Nuclei (%)” value [3, 18] was 21% and the “Population Membrane Permeable-Phenotype (%)” value [3, 18] was 0%. The “Population Mitochondria Different-Phenotype (%)” value [3, 18] was 85%, the “Population Mitotic Cells (%)” value [3, 18] was 7% and the “Population Pyknosed Nuclei (%)” value [3, 18] was 42%. For the same compound, the “Population Tubulin-Different-Phenotype (%)” value [3, 18] was 95%, the “Total Cell Count” value [3, 18] was 141 and the “Population Apoptotic (%)” value [3, 19] was 84%. For the same compound, the “Population Fragmented Nuclei (%)” value [3, 19] was 52%, the “Population Healthy Nuclei (%)” value [3, 19] was 18% and the “Population Hoechst High Intensity Objects (%)” value [3, 19] was 32%. The “Population Membrane Permeable-Phenotype (%)” value [3, 19] was 25%, the “Population Mitochondria Different-Phenotype (%)” value [3, 19] was 75% and the “Population Mitotic Cells (%)” value [3, 19] was 15%. The “Population Normal (%)” value [3, 19] was 67%, the “Population Pyknosed Nuclei (%)” value [3, 19] was 29% and the “Population Tubulin-Different-Phenotype (%)” value [3, 19] was 100%. For the same compound, the “Total Cell Count” value [3, 19] was 65.
